Screens: PubChem, Broad Institute
T cruzi growth-1 = T. cruzi intracellular proliferation inhibitors, primary screen, cell-based, beta-gal Tulahuen parasites, NIH3T3 host, luminescence; actives 5.9% (n = 77,000); T. cruzi beta-gal in NIH3T3, GalScreen luminescence, 90 h; inhibition, % at 8.34 µM;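 active = mean inhibition above about 93%, with at least 55% of replicates each passing it, limit read from the data, passing the limit was not always enough; inconclusive = only one of those two conditions holds; inactive = neither condition holds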
KDM4C inh = inhibitors of GASC-1 (KDM4C) histone demethylase, primary screen, biochemical, single concentration HTS; actives 0.15% (n = 96,000); GST-KDM4C 2-372, H3K9me3 peptide, LANCE TR-FRET; AID 720574, 2013; Lysine-specific demethylase 4C (Homo sapiens), Q9H3R0; inhibition, % at 12.5 µM;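 active = mean replicate inhibition above about 25%, with at least 55% of replicates also reaching it, limit read from the data, passing the limit was not always enough; inconclusive = only one of those two conditions met; inactive = neither condition met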
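System: N-terminal GST-fused human GASC-1 (KDM4C) fragment, residues 2-372 / Amount: 10 nM GST-KDM4C in enzyme reaction / Also added: H3K9me3 peptide with Fe(II)/2OG / Times: 30 min demethylation and 1 h detection at room temperature / Signal: LANCE TR-FRET / Read-out basis: Fall in 671/618 emission ratio as inhibition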
IDH1 mut inh = inhibitors of IDH1 R132H reductase, primary screen, biochemical, plate reader, single point | Isocitrate dehydrogenase [NADP] cytoplasmic (Homo sapiens), O75874 | diaphorase/resazurin fluorescence, 60 min | inhibition, % at 10 µM | actives 0.18% (n = 70,000); in the data active = inhibition above about 34%; inconclusive = no clear call, values can overlap the other calls; inactive = below about 11%;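 also: 0% = DMSO and 100% = no enzyme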
Target sequence (O75874 whole entry R132H): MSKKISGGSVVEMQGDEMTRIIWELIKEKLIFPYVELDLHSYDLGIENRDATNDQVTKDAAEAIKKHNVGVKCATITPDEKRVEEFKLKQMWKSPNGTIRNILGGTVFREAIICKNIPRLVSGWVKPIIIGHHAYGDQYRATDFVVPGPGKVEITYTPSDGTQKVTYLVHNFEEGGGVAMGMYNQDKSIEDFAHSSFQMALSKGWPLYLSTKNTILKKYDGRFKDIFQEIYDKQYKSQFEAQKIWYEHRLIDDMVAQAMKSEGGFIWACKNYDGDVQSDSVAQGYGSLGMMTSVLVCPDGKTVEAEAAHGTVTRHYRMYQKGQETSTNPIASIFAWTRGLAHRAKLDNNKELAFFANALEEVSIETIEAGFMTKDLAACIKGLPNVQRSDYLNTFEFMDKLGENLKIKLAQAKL
T cruzi growth-2 = T. cruzi intracellular proliferation inhibitors, confirmation, cell-based, NIH3T3 host, beta-gal parasite, luminescence, cherry-pick | shares compounds with T cruzi growth-1 | T. cruzi beta-gal in NIH3T3, GalScreen luminescence, 90 h | inhibition, % at 8.35 µM | actives 72% (n = 5,600) | AID 651739, 2012;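 active = mean replicate inhibition above about 95% and at least 55% of replicates individually reaching it, limit read from the data; inconclusive = only one of the two criteria is met; inactive = neither criterion is met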
T cruzi growth-3 = inhibitors of intracellular T. cruzi replication, confirmation, NIH3T3 host cells, beta-gal parasites, cherry-pick, set 2 | shares compounds with T cruzi growth-1 | T. cruzi beta-gal in NIH3T3, GalScreen luminescence, 90 h | inhibition, % at 2.09 µM | actives 21% (n = 5,600) | AID 651740, 2012;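 active = mean inhibition above about 95%, with at least 55% of replicates also reaching it, limit read from the data; inconclusive = meets just one of the two conditions; inactive = meets neither condition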;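 also: plate controls were neutral control median for no effect and positive control median for full effect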
NIH3T3 tox = cytotoxicity in mouse NIH/3T3 fibroblasts, confirmation, cytotoxicity control for T. cruzi proliferation inhibitor project, cell-based, cherry-pick, single point; shares compounds with T cruzi growth-1; cytotoxicity (signal decrease), % at 8.35 µM; NIH/3T3 viability, CellTiter-Glo ATP luminescence, 90 h; actives 14% (n = 5,600);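 active = mean signal decrease across replicates above about 35% based on untreated-well scatter, with enough replicates individually passing, limit read from the data; inconclusive = no rule stated though some were filed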;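 also: 0% = median of neutral control wells and 100% = median of positive control wells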
NIH3T3 tox 2 = NIH/3T3 fibroblast cytotoxicity, confirmation, cytotoxicity control, cell-based, cherry-pick, single point, set 2; actives 56% (n = 5,600); shares compounds with T cruzi growth-1; NIH/3T3 viability, CellTiter-Glo ATP luminescence, 90 h; AID 651744, 2012; inhibition, % at 24.9 µM;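 active = mean loss of cell viability signal at or above a set limit, and enough replicates individually reaching it; inconclusive = meets only the mean limit or only the replicate share; inactive = meets neither condition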;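 also: 0% = median of neutral control wells and 100% = median of positive control wells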
The depositor's hits bear a star; ? = inconclusive; / = no result shown; + = active, no number. Shown is part of a subset that was picked to be rich in hits.

SMILES	T cruzi growth-1	KDM4C inh	IDH1 mut inh	T cruzi growth-2	T cruzi growth-3	NIH3T3 tox	NIH3T3 tox 2
CC(C)CC#Cc1ccc2c(c1)O[C@H](CN(C)C(=O)Nc1ccccc1)[C@H](C)CN([C@H](C)CO)S2(=O)=O	126*	-1	2	100*	107*	-10	106*
Cc1cccc(S(=O)(=O)N2CCCCN3[C@H](CO)[C@@H](c4ccc(-c5ccccc5)cc4)[C@@H]3C2)c1	105*	/	/	99*	64	26	11
CC(C)C(NC=O)C(=O)N1CCC2Oc3ccc(cc3)/C=C\NC(=O)C(Cc3ccccc3)NC(=O)C21 (stereo not given)	/	/	0	/	/	/	/
CCOC(=O)C1CCCCN1Cc1ccco1 (stereo not given)	/	/	0	/	/	/	/
O=C(Nc1ccc(F)cc1)N1CCCCN2[C@H](C1)[C@H](c1ccc(C#Cc3ccccc3)cc1)[C@@H]2CO	123*	-3	/	102*	31	0	76*
CN(C)C(=O)c1ccc(-c2ccc([C@H]3[C@@H](CO)N4CCCCN(C(=O)C5CCC5)C[C@@H]34)cc2)cc1	106*	/	/	102*	89	9	27
CN1C(=O)c2cc(NC(=O)c3cccc(Cl)c3)ccc2OC[C@H]2O[C@H](CC(=O)NC3CCCCC3)CC[C@H]21	82	1	/	/	/	/	/
C[C@H]1CCCCO[C@H](CN(C)Cc2ccc(C(=O)O)cc2)[C@@H](C)CN([C@@H](C)CO)C(=O)c2cc(NC(=O)Nc3cccc4ccccc34)ccc2O1	19	1	-8	/	/	/	/
CCCNC(=O)N(C)C[C@H]1Oc2cc(-c3cccnc3)ccc2S(=O)(=O)N([C@@H](C)CO)C[C@@H]1C	?	0	0	?	77	15	6
C[C@H](CO)N1C[C@H](C)[C@H](CN(C)C(=O)Nc2ccc(F)cc2)Oc2cc(/C=C/c3ccccc3)ccc2S1(=O)=O	122*	/	-1	99*	105*	12	36*
C[C@H](O)C#Cc1ccc2c(c1)O[C@H](CN(C)Cc1ccncc1)[C@H](C)CN([C@H](C)CO)S2(=O)=O	61	-1	/	/	/	/	/
C[C@@H](NC(=O)C[C@H]1CC[C@H]2[C@@H](COC[C@H](O)CN2Cc2ccc(C(F)(F)F)cc2)O1)c1ccccc1	73	1	/	/	/	/	/
C[C@@H]1CN([C@H](C)CO)S(=O)(=O)c2ccc(C#CCN(C)C)cc2O[C@@H]1CN(C)Cc1cccnc1	75	4	1	/	/	/	/
C=C1C2=C(O[C@H](/C(C)=C/C(C)CC(C)CC)[C@@H](O)[C@@H]2O)C(=O)N1OC (stereo not given in full)	/	/	0	/	/	/	/
CC1(C)C[C@H]2C3=CCC4[C@@]5(C)CC[C@H](O[C@@H]6O[C@H](CO)[C@@H](O)[C@H](O)[C@H]6O)C(C)(C)C5CC[C@@]4(C)[C@]3(C)CC[C@@]2(C(=O)O[C@@H]2O[C@H](CO)[C@@H](O)[C@H](O)[C@H]2O)CC1O (stereo not given in full)	/	/	0	/	/	/	/
CC(C)C#Cc1ccc2c(c1)O[C@@H](CN(C)Cc1cccnc1)[C@@H](C)CN([C@H](C)CO)S2(=O)=O	?	0	/	99*	79	25	23
COC(=O)C[C@H]1CC[C@H]2[C@@H](COc3ccc(NC(=O)c4ccccc4)cc3C(=O)N2C)O1	/	4	/	/	/	/	/
OC[C@H]1[C@@H](c2ccc(-c3ccccc3F)cc2)[C@@H]2CN(Cc3cccnc3)CCCCN12	85	-1	/	/	/	/	/
